Data from ChEMBL document CHEMBL1124239, “Decomposition of N-(2-chloroethyl)-N-nitrosocarbamoyl amino acid amides” (J Med Chem, 1988).

Experiments:
Mus musculus [1] = experiment: Increase in life span was tested after administration of single maximal effective ip dose at 20 mg/kg (0.08 mmol/kg) in L1210 leukemia mice; type: functional; conditions: route intraperitoneal
How it was run: (§1)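 L1210 leukemia-bearing mice got a single ip dose on the first day after transplantation. Read-out was median survival in days, treated (T) versus control (C). %ILS = (T − C)/C × 100. Doses are given in both mg/kg and mmol/kg; "tox" marks doses that were toxic.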

Mus musculus [2] = experiment: Increase in life span was tested after administration of single ip dose at 40 mg/kg (0.16 mmol/kg) in L1210 leukemia mice; Toxic; type: toxicity, organism-based; design: dose 40 mg/kg, route intraperitoneal; conditions: in vivo; how it was run: as §1
[3] = Rate constant at a concentration of 2.54M*10e-3 was determined; type: ADME
How it was run: (§2)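 Decomposition was followed in aqueous solution. Rate constants and half-lives were calculated assuming apparent first-order kinetics.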

[4] = Half-life evaluated in 0.1 M phosphate buffer, 37 degree Centigrade.; type: ADME; how it was run: as §2
Mus musculus [5] = experiment: Increase in life span was tested after administration of single maximal effective ip dose at 100 mg/kg (0.4 mmol/kg) in L1210 leukemia in mice; type: functional; conditions: route intraperitoneal; how it was run: as §1
Mus musculus [6] = experiment: Increase in life span was tested after administration of single ip dose at 200 mg/kg (0.8 mmol/kg) in L1210 leukemia in mice; Toxic; type: toxicity, organism-based; design: dose 200 mg/kg, route intraperitoneal; conditions: in vivo; how it was run: as §1
Mus musculus [7] = experiment: Increase in life span was tested after administration of single maximal effective ip dose at 20 mg/kg (0.11 mmol/kg) in L1210 leukemia in mice; type: functional; conditions: route intraperitoneal; how it was run: as §1
Mus musculus [8] = experiment: Increase in life span was tested after administration of single ip dose at 38 mg/kg (0.21 mmol/kg) in L1210 leukemia in mice; Toxic; type: toxicity, organism-based; design: dose 38 mg/kg, route intraperitoneal; conditions: in vivo; how it was run: as §1

## CC(C)C(NC(=O)N(CCCl)N=O)C(N)=O (stereo not given)
Mus musculus [1]
  ILS at 20 mg/kg: 212%
Mus musculus [2]
  ILS: Toxic
[3]
  k: 0.0452 min⁻¹
[4]
  half-life: 0.258 h

## NC(=O)C1CCCN1C(=O)N(CCCl)N=O (stereo not given)
Mus musculus [5]
  ILS at 100 mg/kg: 420%
[3]
  k: 0.00274 min⁻¹
Mus musculus [6]
  ILS: Toxic
[4]
  half-life: 4.26 h

## O=NN(CCCl)C(=O)NCCCl [CARMUSTINE]
Mus musculus [7]
  ILS at 20 mg/kg: 115%
Mus musculus [8]
  ILS: Toxic
